Consider 1 compound from article PMC6133078 (European Journal of Drug Metabolism and Pharmacokinetics, 2018).

A short description of series [1]: Stability tests of puquitinib in human plasma QC samples. To be noted: in words. In kind it is physicochemical. In outline:
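Plasma QC samples (3.00, 250.00, 400.00 ng/mL) were tested three ways: extracted samples at room temperature for about 72 h; three freeze (−80 °C) and thaw (room temperature) cycles within a month, analysed in triplicate; and storage at −80 °C for 1 month. Quantified by HPLC–MS/MS against same-day calibration; accuracy given as RE%.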

The test system of series [2] is several cancer cell lines, such as lung, breast, ovarian, colon, prostate cancer, leukemia, lymphoma and osteosarcoma. To be noted: according to the data in vitro; cited from earlier work.
For series [3], the system named is xenograft. To be noted: xenograft mice model; preliminary studies; cited from earlier work.

SMILES strings stand for the structures. Structures can show the parent of a compound that is named as a salt.

As a reminder, the IC50 is the concentration that gives 50% inhibition. In the case of `c1cnc2ccc(Nc3nc(NC4CC4)c4nc[nH]c4n3)cc2c1` [puquitinib, Puquitinib mesylate], the “stability during short-term, freeze and thaw and long-term tests” value in series [1] was “good stability”. In addition, the concentration for half-maximal inhibition (IC50) in series [2] was 500 to 2000 nM. In series [3], the antitumor efficacy entry is reported as “clear antitumor efficacy”.
